The subject of assay [1] is Staphylococcus epidermidis. The assay is described as follows: Inhibition of biofilm formation in Staphylococcus epidermidis 62/04 after 24 hrs using MTT staining by spectrophotometer analysis. In kind it is functional, organism-based. The following applies: 62/04, 24 h. The method, boiled down: (§1)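 Biofilm was grown for 24 h at 37 °C in TSB with 0.5% glucose from 10^7 CFU/mL inoculum, mixed 1:1 with compound. Final concentrations were 0.125–4 or 0.25–8 µg/ml. Wells were PBS-washed and MTT-stained for 2 h at 37 °C, solubilized in DMSO/glycine buffer and read at 554 nm. IC50 (50% inhibition of biofilm formation) was taken from the dose-response curve; quadruplicates.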

For assay [2], the target named is T1, Topoisomerase IV (Staphylococcus aureus) (UniProt P0C1U9+P0C1S7). In words: Inhibition of decatenation activity of DNA topoisomerase 4 in hospital methicillin-resistant Staphylococcus aureus 80/05 using kDNA as substrate at 1 to 4 ug/ml after 1 hr using ethidium bromide staining by agarose gel electrophoresis. In kind it is protein-complex assay.
The target in assay [3] is T2, DNA topoisomerase 4 (Staphylococcus epidermidis) (UniProt Q5HPI6+Q5HPI5). In words: Inhibition of decatenation activity of DNA topoisomerase 4 in Staphylococcus epidermidis ATCC 35984 using kDNA as substrate at 32 ug/ml after 1 hr using ethidium bromide staining by agarose gel electrophoresis. In kind it is protein assay.
T2 sequence (Q5HPI5 whole entry, looked up): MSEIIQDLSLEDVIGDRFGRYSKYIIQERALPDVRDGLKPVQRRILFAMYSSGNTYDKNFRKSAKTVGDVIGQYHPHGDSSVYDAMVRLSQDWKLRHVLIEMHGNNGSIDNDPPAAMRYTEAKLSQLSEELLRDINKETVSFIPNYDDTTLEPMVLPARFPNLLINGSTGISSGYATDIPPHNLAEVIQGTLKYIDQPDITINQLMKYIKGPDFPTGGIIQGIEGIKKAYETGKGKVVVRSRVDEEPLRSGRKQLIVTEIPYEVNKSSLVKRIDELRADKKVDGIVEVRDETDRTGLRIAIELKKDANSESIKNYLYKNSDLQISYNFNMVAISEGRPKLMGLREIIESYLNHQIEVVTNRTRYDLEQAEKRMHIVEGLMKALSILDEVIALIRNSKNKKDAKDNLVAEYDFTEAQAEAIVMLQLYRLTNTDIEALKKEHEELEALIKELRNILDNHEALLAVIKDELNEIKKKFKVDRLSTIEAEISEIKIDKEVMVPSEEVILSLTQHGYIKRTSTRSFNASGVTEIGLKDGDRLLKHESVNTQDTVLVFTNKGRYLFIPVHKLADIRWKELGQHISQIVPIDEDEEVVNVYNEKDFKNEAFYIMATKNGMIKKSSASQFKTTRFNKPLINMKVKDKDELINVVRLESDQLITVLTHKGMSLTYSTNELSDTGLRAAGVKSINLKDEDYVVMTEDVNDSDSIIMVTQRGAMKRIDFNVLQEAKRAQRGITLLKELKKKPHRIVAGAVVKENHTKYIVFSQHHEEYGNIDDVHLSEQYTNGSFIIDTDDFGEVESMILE
T2 sequence (Q5HPI6 whole entry, looked up): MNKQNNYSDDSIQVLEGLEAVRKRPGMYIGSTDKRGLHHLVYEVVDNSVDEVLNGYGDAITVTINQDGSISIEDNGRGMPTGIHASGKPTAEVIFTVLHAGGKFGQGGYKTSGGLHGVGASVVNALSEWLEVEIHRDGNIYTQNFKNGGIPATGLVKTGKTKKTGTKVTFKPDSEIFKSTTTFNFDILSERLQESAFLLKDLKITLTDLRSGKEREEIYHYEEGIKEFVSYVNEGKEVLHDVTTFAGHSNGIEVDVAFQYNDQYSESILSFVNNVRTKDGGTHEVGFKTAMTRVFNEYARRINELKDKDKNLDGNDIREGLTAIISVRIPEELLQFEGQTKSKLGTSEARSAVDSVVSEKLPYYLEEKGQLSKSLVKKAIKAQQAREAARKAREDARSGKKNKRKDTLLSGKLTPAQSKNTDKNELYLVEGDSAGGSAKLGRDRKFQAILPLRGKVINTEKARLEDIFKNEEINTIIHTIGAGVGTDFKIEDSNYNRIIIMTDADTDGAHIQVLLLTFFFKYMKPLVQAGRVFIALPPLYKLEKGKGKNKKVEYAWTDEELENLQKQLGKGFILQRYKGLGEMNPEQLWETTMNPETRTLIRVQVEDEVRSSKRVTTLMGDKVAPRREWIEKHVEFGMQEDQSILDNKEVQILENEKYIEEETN
The target in assay [4] is T2, DNA topoisomerase 4 (Staphylococcus epidermidis). In words: Inhibition of decatenation activity of DNA topoisomerase 4 in hospital methicillin-resistant Staphylococcus epidermidis 76/04 using kDNA as substrate at 32 ug/ml after 1 hr using ethidium bromide staining by agarose gel electrophoresis. Type of assay: protein assay.
Assay [5] concerns Staphylococcus epidermidis. In words: Inhibition of biofilm formation in Staphylococcus epidermidis […]/[…] at 4 ug/ml after 24 hrs using MTT staining by spectrophotometer analysis. Type of assay: functional. The following applies: 16/04, 24 h.
The subject of assay [6] is Staphylococcus epidermidis. In words: Inhibition of biofilm formation in Staphylococcus epidermidis 24/04 after 24 hrs using MTT staining by spectrophotometer analysis. The following applies: 24/04, 24 h. Type of assay: functional, organism-based.
Assay [7] addresses T2, DNA topoisomerase 4 (Staphylococcus epidermidis). Conditions: 24/04, at 32 µg/mL.
Assay [8] has the same target. The following applies: 16/04, at 1 to 4 µg/mL.
Assay [9] has the same target. The assay is described as follows: Inhibition of decatenation activity of DNA topoisomerase 4 in hospital methicillin-resistant Staphylococcus epidermidis 151/04 using kDNA as substrate at 32 ug/ml after 1 hr using ethidium bromide staining by agarose gel electrophoresis. In kind it is protein assay.
The target is the same in assay [10]. In words: Inhibition of decatenation activity of DNA topoisomerase 4 in hospital methicillin-resistant Staphylococcus epidermidis 76/04 using kDNA as substrate at 1 to 4 ug/ml after 1 hr using ethidium bromide staining by agarose gel electrophoresis. Type of assay: protein assay.
The test system of assay [11] is Staphylococcus epidermidis. The assay is described as follows: Inhibition of biofilm formation in Staphylococcus epidermidis 31/04 at 4 ug/ml after 24 hrs using MTT staining by spectrophotometer analysis. Conditions: 31/04, 24 h. Type of assay: functional. The method, boiled down: (§2)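 Methicillin-resistant hospital isolates or ATCC strains of S. epidermidis were grown overnight in tryptone soy broth with 0.5% glucose. Inoculum of 10^7 CFU/mL was mixed 1:1 with compound in TSB-glucose and incubated 24 h at 37 °C. Non-adherent cells were washed off with PBS, and wells were stained with MTT (0.5% in PBS) for 2 h at 37 °C. Stain was solubilized in DMSO/glycine buffer and read at A554. Inhibition is relative to drug-free control; quadruplicates.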

For assay [12], the system named is Staphylococcus epidermidis. The assay is described as follows: Inhibition of biofilm formation in Staphylococcus epidermidis ATCC 12228 at 4 ug/ml after 24 hrs using MTT staining by spectrophotometer analysis. The following applies: ATCC 12228, 24 h. In kind it is functional. Summed up: as §2
The target in assay [13] is T1, Topoisomerase IV (Staphylococcus aureus). In words: Inhibition of decatenation activity of DNA topoisomerase 4 in hospital methicillin-resistant Staphylococcus aureus 573/11 using kDNA as substrate at 1 to 4 ug/ml after 1 hr using ethidium bromide staining by agarose gel electrophoresis. Type of assay: protein-complex assay.
The target is the same in assay [14]. The assay is described as follows: Inhibition of decatenation activity of DNA topoisomerase 4 in Staphylococcus aureus ATCC 29213 using kDNA as substrate at 1 to 4 ug/ml […] using ethidium bromide staining by agarose gel electrophoresis. In kind it is protein-complex assay.
Assay [15] has as its target T2, DNA topoisomerase 4 (Staphylococcus epidermidis). Conditions: 24/04, at 1 to 4 µg/mL.
Assay [16] concerns CCRF-SB. The assay is described as follows: Cytotoxicity against human CCRF-SB cells after 96 hrs by MTT assay. Type of assay: functional. The method, boiled down: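 Leukaemia/lymphoma lines seeded at 1×10^5 cells/ml in RPMI-1640 with 10% FCS and penicillin/streptomycin; incubated with serial dilutions at 37°C, 5% CO2; viability by MTT after 96 h; value is concentration reducing proliferation by 50%, with untreated controls undergoing at least three rounds of multiplication.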

The target of assay [17] is T2, DNA topoisomerase 4 (Staphylococcus epidermidis). In words: Inhibition of decatenation activity of DNA topoisomerase 4 in hospital methicillin-resistant Staphylococcus epidermidis 23/04 using kDNA as substrate at 32 ug/ml after 1 hr using ethidium bromide staining by agarose gel electrophoresis. Type of assay: protein assay.
Assay [18] has as its system Staphylococcus epidermidis. The assay is described as follows: Inhibition of biofilm formation in Staphylococcus epidermidis 23/04 at 4 ug/ml after 24 hrs using MTT staining by spectrophotometer analysis. Conditions: 23/04, 24 h. Type of assay: functional.
The target of assay [19] is T1, Topoisomerase IV (Staphylococcus aureus). The assay is described as follows: Inhibition of decatenation activity of DNA topoisomerase 4 in hospital methicillin-resistant Staphylococcus aureus 57/05 using kDNA as substrate at 1 to 4 ug/ml after 1 hr using ethidium bromide staining by agarose gel electrophoresis. In kind it is protein-complex assay.
For assay [20] the target is unchanged. In words: Inhibition of decatenation activity of DNA topoisomerase 4 in Staphylococcus aureus ATCC 6538 using kDNA as substrate at 1 to 4 ug/ml […] using ethidium bromide staining by agarose gel electrophoresis. In kind it is protein-complex assay.
Assay [21] relates to Staphylococcus epidermidis. In words: Inhibition of biofilm formation in Staphylococcus epidermidis 76/04 after 24 hrs using MTT staining by spectrophotometer analysis. In kind it is functional, organism-based. The following applies: 76/04, 24 h. The method, boiled down:
as §1

In assay [22] the target is T1, Topoisomerase IV (Staphylococcus aureus). In words: Inhibition of decatenation activity of DNA topoisomerase 4 in hospital methicillin-resistant Staphylococcus aureus 54/05 using kDNA as substrate at 32 ug/ml after 1 hr using ethidium bromide staining by agarose gel electrophoresis. Type of assay: protein-complex assay.
Assay [23] shares this target. In words: Inhibition of decatenation activity of DNA topoisomerase 4 in Staphylococcus aureus NCTC 4163 using kDNA as substrate at 1 to 4 ug/ml […] using ethidium bromide staining by agarose gel electrophoresis. Type of assay: protein-complex assay.
The target in assay [24] is T2, DNA topoisomerase 4 (Staphylococcus epidermidis). In words: Inhibition of decatenation activity of DNA topoisomerase 4 in hospital methicillin-resistant Staphylococcus epidermidis 31/04 using kDNA as substrate at 32 ug/ml after 1 hr using ethidium bromide staining by agarose gel electrophoresis. Type of assay: protein assay.
For assay [25] the target is unchanged. Conditions: 16/04, at 32 µg/mL.
The target in assay [26] is T1, Topoisomerase IV (Staphylococcus aureus). The assay is described as follows: Inhibition of decatenation activity of DNA topoisomerase 4 in Staphylococcus aureus ATCC 6538 using kDNA as substrate at 32 ug/ml […] using ethidium bromide staining by agarose gel electrophoresis. In kind it is protein-complex assay.
The target in assay [27] is T2, DNA topoisomerase 4 (Staphylococcus epidermidis). In words: Inhibition of decatenation activity of DNA topoisomerase 4 in hospital methicillin-resistant Staphylococcus epidermidis 63/04 using kDNA as substrate at 32 ug/ml after 1 hr using ethidium bromide staining by agarose gel electrophoresis. Type of assay: protein assay.

Data on five compounds can be found in ChEMBL document CHEMBL3616436, “Synthesis, cytotoxicity and antimicrobial activity of thiourea derivatives incorporating 3-(trifluoromethyl)phenyl moiety” (Eur J Med Chem, 2015).

Converted amounts (≈) assume the structure as drawn. The source made the active and inactive calls. The calls are words filed in the database; no cut-off is given here.

Turning to `FC(F)(F)c1cccc(NC(=S)Nc2cccc(Br)c2)c1`, the IC50 in assay [1] worked out at 1.98 µg/mL (≈ 5.28 µM); in assay [6], 3.01 µg/mL (≈ 8.02 µM); in assay [21], 2.98 µg/mL (≈ 7.94 µM). The inhibition result in [2], in [3], in [4], in assay [7], in assay [8] and in assay [9] was “Active” each time. In addition, the inhibition result in [10], in [13], in [14], in assay [15], in [17] and in assay [19] was “Active” in each case. The inhibition result in assay [20], in assay [22], in assay [23], in assay [24], in assay [25] and in assay [26] was “Active” throughout. In addition, the inhibition entry in assay [27] is “Active”. Besides, the inhibition at 4 µg/mL in assay [5] is 61.7%; in assay [11], 70.1%; in [12] it was 87%; in assay [18] it was 71.6%. In assay [16], the CC50 came out at 9 µM.

In [16], `FC(F)(F)c1cccc(NC(=S)Nc2ccc(Cl)cc2)c1` had a CC50 of 11 µM.

As to `O=C(O)c1cn(C2CC2)c2cc(N3CCNCC3)c(F)cc2c1=O` [CIPROFLOXACIN], the IC50 in assay [1] amounted to 4.81 µg/mL (≈ 14.5 µM); in assay [6] it was 12.9 µg/mL (≈ 39.1 µM); in [21], 7.93 µg/mL (≈ 23.9 µM). Moreover, the inhibition result in [2], in [3], in assay [4], in assay [7], in assay [8] and in [9] was “Active” each time. Further, the inhibition entry in assay [10], in [13], in assay [14], in assay [15], in assay [17] and in assay [19] was “Active” in each case. For the same compound, the inhibition result in [20], in [22], in assay [23], in [24], in assay [25] and in assay [26] was “Active” each time. In assay [27], the inhibition result is “Active”. Further, the inhibition at 4 µg/mL was found to be 42% in assay [5], 18.7% in assay [11], 21.3% in [12] and 5.71% in [18].

For the compound `FC(F)(F)c1cccc(NC(S)=Nc2ccc(Cl)c(Cl)c2)c1`, the CC50 in assay [16] was 8.8 µM.

Turning to `Fc1ccc(NC(=S)Nc2cccc(C(F)(F)F)c2)cc1Cl`, the IC50 in assay [1] amounted to 0.97 µg/mL (≈ 2.78 µM); in assay [6], 1.59 µg/mL (≈ 4.56 µM); in [21] it was 2.85 µg/mL (≈ 8.17 µM). The inhibition entry in [2], in assay [3], in [4], in assay [7], in assay [8] and in assay [9] was “Active” throughout. Also, the inhibition result in assay [10], in assay [13], in assay [14], in [15], in assay [17] and in assay [19] was “Active” in each case. In addition, the inhibition result in [20], in assay [22], in assay [23], in assay [24], in assay [25] and in [26] was “Active” each time. In addition, in assay [27], the inhibition entry is “Active”. Besides, the inhibition at 4 µg/mL in assay [5] was 72%; in assay [11], 77.1%; in assay [12], 95.2%; in [18], 77.9%. Further, in assay [16], the midpoint of cytotoxicity, the CC50, lay at 9.5 µM.
